≈ marks a conversion by molar mass, not a printed value.
Key:
[1] = system: Staphylococcus aureus; assay: Antibacterial activity against Staphylococcus aureus ATCC 6538p after 24 hrs; format: functional
[2] = system: Bacillus subtilis; assay: Antibacterial activity against Bacillus subtilis ATCC 6633 after 24 hrs; format: functional; conditions: ATCC 6633, 24 h
[3] = system: Micrococcus luteus; assay: Antibacterial activity against Micrococcus luteus IFC 12708 after 24 hrs; format: functional; conditions: IFC 12708, 24 h
[4] = system: Salmonella typhimurium; assay: Antibacterial activity against Salmonella typhimurium ATCC 14028 after 24 hrs; format: functional, Salmonella enterica subsp. enterica serovar Typhimurium; conditions: Salmonella enterica, ATCC 14028, 24 h
[5] = system: Proteus vulgaris; assay: Antibacterial activity against Proteus vulgaris ATCC 3851 after 24 hrs; format: functional; conditions: ATCC 3851, 24 h
[6] = system: Escherichia coli; assay: Antibacterial activity against Escherichia coli ATCC 35270 after 24 hrs; format: functional; conditions: ATCC 35270, 24 h
[7] = system: Aspergillus fumigatus; assay: Antifungal activity against Aspergillus fumigatus HIC 6094 after 48 to 72 hrs; format: functional
[8] = system: Trichophyton rubrum; assay: Antifungal activity against Trichophyton rubrum IFO 9185 after 48 to 72 hrs; format: functional
[9] = system: Trichophyton mentagrophytes; assay: Antifungal activity against Trichophyton mentagrophytes IFO 40996 after 48 to 72 hrs; format: functional
[10] = system: Candida albicans; assay: Antifungal activity against Candida albicans ATCC 10231 after 48 to 72 hrs; format: functional
[11] = system: A549; assay: Cytotoxicity against human A549 cells by MTT assay; format: functional; conditions: read-out: LC50 (the source's name)
[12] = molecular target: T1, Sortase A (Staphylococcus aureus, UniProt Q9S446); assay: Inhibition of Staphylococcus aureus ATCC 6538p recombinant SrtA; parameters: species or system ATCC 6538p r
T1 sequence (Q9S446 whole entry): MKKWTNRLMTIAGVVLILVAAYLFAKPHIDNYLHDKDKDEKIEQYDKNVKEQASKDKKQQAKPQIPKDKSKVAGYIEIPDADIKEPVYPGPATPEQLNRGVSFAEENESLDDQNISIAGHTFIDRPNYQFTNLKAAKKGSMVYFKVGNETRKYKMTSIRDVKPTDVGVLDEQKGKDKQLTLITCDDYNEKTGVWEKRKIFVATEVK

[13] = molecular target: Isocitrate lyase (Candida albicans, UniProt Q9P8Q7); assay: Inhibition of Candida albicans recombinant ICL assessed as formation of glyoxylate phenylhydrazone by spectrophotometry
Outline: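 Recombinant enzyme assayed spectrophotometrically with isocitrate and phenylhydrazine present. Absorbance at 324 nm was monitored for glyoxylate phenylhydrazone formation, and IC50 was determined.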

[14] = Inhibition of porcine cerebral cortex Na+/K+ ATPase assessed as formation of fluorescent 3-O-methylfluorescein from 3-O-methylfluorescein phosphate by fluorometry; format: tissue-based, Sus scrofa

Sequence of Isocitrate lyase (Q9P8Q7 whole entry): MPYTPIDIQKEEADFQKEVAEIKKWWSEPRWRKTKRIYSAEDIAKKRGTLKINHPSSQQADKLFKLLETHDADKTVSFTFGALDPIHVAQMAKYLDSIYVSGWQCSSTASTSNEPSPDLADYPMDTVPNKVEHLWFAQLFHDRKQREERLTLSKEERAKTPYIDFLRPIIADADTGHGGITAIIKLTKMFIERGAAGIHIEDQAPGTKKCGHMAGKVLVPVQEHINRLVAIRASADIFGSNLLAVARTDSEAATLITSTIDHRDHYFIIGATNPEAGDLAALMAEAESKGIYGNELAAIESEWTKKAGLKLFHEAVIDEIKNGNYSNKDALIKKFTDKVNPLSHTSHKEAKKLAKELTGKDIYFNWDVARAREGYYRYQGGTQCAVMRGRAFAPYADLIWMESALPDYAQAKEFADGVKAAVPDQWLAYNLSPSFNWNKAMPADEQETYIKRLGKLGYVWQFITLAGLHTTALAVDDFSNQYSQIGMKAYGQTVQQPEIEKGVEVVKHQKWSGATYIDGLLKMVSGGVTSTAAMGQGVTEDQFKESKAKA

| Structure (SMILES) | MIC [1] [µg/mL] | MIC [2] [µg/mL] | MIC [3] [µg/mL] | MIC [4] [µg/mL] | MIC [5] [µg/mL] | MIC [6] [µg/mL] | MIC [7] [µg/mL] | MIC [8] [µg/mL] | MIC [9] [µg/mL] | MIC [10] [µg/mL] | CC50 [11] [µM] | IC50 [12] [µM] | IC50 [13] [µM] | IC50 [14] [µM] |
| --- | --- | --- | --- | --- | --- | --- | --- | --- | --- | --- | --- | --- | --- | --- |
| Oc1ccc(C(O)c2nccc3c2[nH]c2ccccc23)cc1 (stereo unspecified) [EUDISTOMIN Y8] | 100 (≈ 344 µM) | 100 (≈ 344 µM) | 100 (≈ 344 µM) | > 100 | > 100 | > 100 | > 100 | > 100 | > 100 | > 100 | > 344 | > 344 | 68.9 | > 344 |
| Oc1c(Br)cc(C(O)c2nccc3c2[nH]c2ccccc23)cc1Br (stereo unspecified) [EUDISTOMIN Y10] | 25 (≈ 55.8 µM) | 25 (≈ 55.8 µM) | 12.5 (≈ 27.9 µM) | 12.5 (≈ 27.9 µM) | 12.5 (≈ 27.9 µM) | > 100 | > 100 | > 100 | > 100 | > 100 | > 223 | > 223 |  | 122 |
| COc1cccc2c1C(=O)c1c(O)c3c(c(O)c1C2=O)C[C@@](O)(C(=O)CO)C[C@@H]3O[C@H]1C[C@H](N)[C@H](O)[C@H](C)O1 [DOXORUBICIN] |  |  |  |  |  |  |  |  |  |  | 3.3 |  |  |  |
| O=C(c1ccc(O)c(Br)c1)c1nccc2c1[nH]c1ccc(Br)cc12 [EUDISTOMIN Y4] | 3.12 (≈ 7.01 µM) | 0.78 (≈ 1.75 µM) | 1.56 (≈ 3.5 µM) | 0.39 (≈ 0.874 µM) | 0.39 (≈ 0.874 µM) | 50 (≈ 112 µM) | > 100 | > 100 | > 100 | > 100 | 48.4 | 163 |  | 7.5 |
| O=C(c1cc(Br)c(O)c(Br)c1)c1nccc2c1[nH]c1cc(Br)ccc12 [EUDISTOMIN Y7] | 3.12 (≈ 5.95 µM) | 0.78 (≈ 1.49 µM) | 1.56 (≈ 2.97 µM) | 0.78 (≈ 1.49 µM) | 0.78 (≈ 1.49 µM) | 50 (≈ 95.2 µM) | > 100 | > 100 | > 100 | > 100 | 59 | > 190 |  | 11.3 |
| O=C(c1cc(Br)c(O)c(Br)c1)c1nccc2c1[nH]c1ccccc12 [EUDISTOMIN Y5] | 6.25 (≈ 14 µM) | 3.12 (≈ 7.01 µM) | 3.12 (≈ 7.01 µM) | 0.78 (≈ 1.75 µM) | 1.56 (≈ 3.5 µM) | 100 (≈ 224 µM) | > 100 | > 100 | > 100 | > 100 | 85.4 | 146 |  | 19.8 |
| Cc1ccc(S(=O)(=O)Oc2ccc(C(O)c3nccc4c3[nH]c3ccc(Br)cc34)cc2Br)cc1 (stereo unspecified) [EUDISTOMIN Y12] | > 100 | > 100 | > 100 | > 100 | > 100 | > 100 | > 100 | > 100 | > 100 | > 100 | 63.3 | > 166 | > 166 |  |
| CC1(C)S[C@@H]2[C@H](NC(=O)[C@H](N)c3ccccc3)C(=O)N2[C@H]1C(=O)O [AMPICILLIN] | 0.39 (≈ 1.12 µM) | 0.78 (≈ 2.23 µM) | 0.39 (≈ 1.12 µM) | 0.78 (≈ 2.23 µM) | 0.39 (≈ 1.12 µM) | 6.25 (≈ 17.9 µM) |  |  |  |  |  |  |  |  |
| C[C@@H]1[C@H](O)[C@@H](C)/C=C/C=C/C=C/C=C/C=C/C=C/C=C/[C@H](O[C@@H]2O[C@H](C)[C@@H](O)[C@H](N)[C@@H]2O)C[C@@H]2O[C@](O)(C[C@@H](O)C[C@@H](O)[C@H](O)CC[C@@H](O)C[C@@H](O)CC(=O)O[C@H]1C)C[C@H](O)[C@H]2C(=O)O [AMPHOTERICIN B] |  |  |  |  |  |  | 0.78 (≈ 0.844 µM) | 0.78 (≈ 0.844 µM) | 0.39 (≈ 0.422 µM) | 0.39 (≈ 0.422 µM) |  |  |  |  |
| Oc1c(Br)cc(C(O)c2nccc3c2[nH]c2ccc(Br)cc23)cc1Br (stereo unspecified) [EUDISTOMIN Y11] | 6.25 (≈ 11.9 µM) | 3.12 (≈ 5.93 µM) | 3.12 (≈ 5.93 µM) | 3.12 (≈ 5.93 µM) | 3.12 (≈ 5.93 µM) | 100 (≈ 190 µM) | > 100 | > 100 | > 100 | > 100 | > 190 | > 190 |  | 32.8 |
| O=C(c1ccc(O)c(Br)c1)c1nccc2c1[nH]c1ccccc12 [EUDISTOMIN Y3] | 12.5 (≈ 34 µM) | 12.5 (≈ 34 µM) | 12.5 (≈ 34 µM) | 6.25 (≈ 17 µM) | 6.25 (≈ 17 µM) | 100 (≈ 272 µM) | > 100 | > 100 | > 100 | > 100 | 253 | > 272 | > 272 | 22.5 |
| OC(c1ccccc1)c1nccc2c1[nH]c1ccc(Br)cc12 (stereo unspecified) [EUDISTOMIN Y13] | > 100 | 100 (≈ 283 µM) | 100 (≈ 283 µM) | > 100 | > 100 | > 100 | > 100 | > 100 | > 100 | > 100 | 49 | > 283 | > 283 |  |
| C[C@@H]1O[C@@H](O[C@H]2C[C@@H](O)[C@]3(CO)[C@H]4[C@H](O)C[C@]5(C)[C@@H](C6=CC(=O)OC6)CC[C@]5(O)[C@@H]4CC[C@]3(O)C2)[C@H](O)[C@H](O)[C@H]1O [OUABAIN] |  |  |  |  |  |  |  |  |  |  |  |  |  | 6.3 |
| O=C(O)CC[N+](=O)[O-] |  |  |  |  |  |  |  |  |  |  |  |  | 38.6 |  |
| O=C(c1cc(Br)c(O)c(Br)c1)c1nccc2c1[nH]c1ccc(Br)cc12 [EUDISTOMIN Y6] | 1.56 (≈ 2.97 µM) | 1.56 (≈ 2.97 µM) | 1.56 (≈ 2.97 µM) | 0.39 (≈ 0.743 µM) | 0.78 (≈ 1.49 µM) | 50 (≈ 95.2 µM) | > 100 | > 100 | > 100 | > 100 | 60 | > 190 |  | 10.1 |
| O=C(c1ccc(O)cc1)c1nccc2c1[nH]c1ccccc12 [EUDISTOMIN Y1] | > 100 | > 100 | > 100 | > 100 | > 100 | > 100 | 50 (≈ 173 µM) | 50 (≈ 173 µM) | 100 (≈ 347 µM) | 50 (≈ 173 µM) | 59 | > 347 | 48.2 |  |
| Oc1ccc(C(O)c2nccc3c2[nH]c2ccc(Br)cc23)cc1Br (stereo unspecified) [EUDISTOMIN Y9] | 6.25 (≈ 13.9 µM) | > 100 | > 100 | > 100 | > 100 | > 100 | > 100 | > 100 | > 100 | > 100 | 17.9 | > 223 |  | 33.3 |

— ChEMBL document CHEMBL2046370, “Beta-carboline alkaloids derived from the ascidian Synoicum sp” (Bioorg Med Chem, 2012)
